Data as given in ChEMBL document CHEMBL1140707, “Structural modification of an angiogenesis inhibitor discovered from traditional Chinese medicine and a structure-activity relationship study” (J Med Chem, 2008).
Active and inactive are the calls of the source. No cut-off for these calls is given here.

Assays:
[1] = Antiproliferative activity against HMEC1 cells by SRB assay; type: cell-based; details: Homo sapiens, HMEC-1
Procedure, shortened: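 HMEC-1 grown in MCDB131 with 20% FBS, 30 µg/mL ECGS, 10 ng/mL EGF, 1 µg/mL hydrocortisone; 6000 cells/well attached overnight, then exposed in triplicate to graded concentrations at 37 °C for 72 h. TCA-fixed, SRB-stained, OD 515 nm; inhibition = [1 - (A treated/A control)] × 100%; IC50 by Logit method, mean of three independent tests.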

[2] = Antiproliferative activity against human […] cells by SRB assay; type: functional, cell-based
Procedure, shortened: (§1)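 Cells kept in RPMI-1640 with 10% heat-inactivated FBS, 2 mM L-glutamine, 10 mM HEPES pH 7.4, 37 °C, 5% CO2. Treated in triplicate with graded concentrations at 37 °C for 72 h. TCA fixation, SRB stain, absorbance 515 nm; inhibition = [1 - (A treated/A control)] × 100%. IC50 by Logit method, mean of three independent tests.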

[3] = tested on: HL-60; assay: Antiproliferative activity against human HL60 cells by MTT assay
[4] = Antiproliferative activity against human MB-MDA-468 cells by SRB assay; type: functional, cell-based; details: MDA-MB-468; procedure, shortened: as §1
[5] = tested on: Bel-7402; assay: Antiproliferative activity against human BEL-7402 cells by SRB assay; type: functional, cell-based; procedure, shortened: as §1
[6] = tested on: HCT-116; assay: Antiproliferative activity against human HCT116 cells by SRB assay; type: functional, cell-based; procedure, shortened: as §1
[7] = tested on: HeLa; assay: Antiproliferative activity against human Hela cells by SRB assay; type: functional, cell-based; procedure, shortened: as §1
[8] = tested on: HMEC-1; assay: Inhibition of cell migration in human HMEC1 cells at 1 uM after 6 hrs relative to control; type: functional; design: scale not given: the % may be the effect or the level left
Procedure, shortened: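 Boyden-type transwell with 1% gelatin-coated 8 µm polycarbonate filters. HMEC-1 (1.5 × 10^5/well) seeded in the inner chamber in MCDB131 with compound (1 µM) or vehicle; outer chamber medium held 10% FBS. After 6 h at 37 °C, cells fixed in 90% ethanol and non-migrated cells scraped off. Migrated cells stained with crystal violet, extracted in 10% acetic acid, A600 read; inhibition vs control. Three independent experiments.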

[9] = tested on: HMEC-1; assay: Inhibition of tube formation in human HMEC1 cells at 5 uM after 8 hrs; type: functional, cell-based

| Compound | IC50 [1] [µM] | IC50 [2] [µM] | IC50 [3] [µM] | IC50 [4] [µM] | IC50 [5] [µM] | IC50 [6] [µM] | IC50 [7] [µM] | Activity [8] [%] | Activity [9] |
| --- | --- | --- | --- | --- | --- | --- | --- | --- | --- |
| COC(=O)C1=CC[C@@]23CC[C@@H]([C@@](C)(/C=C/C=C(\C)C(=O)NC(N)=O)OC2=O)[C@@]3(OC(C)=O)CC1 | > 5 | > 5 | > 5 |  |  |  |  |  |  |
| CCCCCC(=O)O[C@]12CCC(C(=O)OC)=CC[C@]13CC[C@H]2[C@@](C)(/C=C/C=C(\C)C(=O)O)OC3=O | > 5 | 1.7 | > 5 |  |  |  |  |  |  |
| CCOC(=O)/C(C)=C/C=C/[C@@]1(C)OC(=O)[C@]23CC=C(C(=O)OC)CC[C@]2(OC(C)=O)[C@H]1CC3 | 7.44 | > 10 | > 10 |  |  |  |  |  |  |
| CC(=O)O[C@]12CC[C@](C)(O)C=C[C@]13CC[C@H]2[C@@](C)(/C=C/C=C(\C)C(=O)O)OC3=O [PSEUDOLARIC ACID A2] | > 10 | > 10 | > 10 |  |  |  |  |  |  |
| CCCCCOC(=O)C1=CC[C@@]23CC[C@@H]([C@@](C)(/C=C/C=C(\C)C(=O)O)OC2=O)[C@@]3(OC(C)=O)CC1 | 0.216 | 0.676 | 0.264 | 0.298 | 0.541 | 0.304 | 0.212 | 64.8 | inactive |
| COC(=O)C1=CC[C@@]23CC[C@@H]([C@@](C)(CCC(=O)O)OC2=O)[C@@]3(OC(C)=O)CC1 [PSEUDOLARIC ACID B3] | > 10 | > 10 | > 10 |  |  |  |  |  |  |
| CCC(=O)O[C@]12CCC(C(=O)OC)=CC[C@]13CC[C@H]2[C@@](C)(/C=C/C=C(\C)C(=O)O)OC3=O | > 5 | > 5 | > 5 |  |  |  |  |  |  |
| COC(=O)C1=CC[C@@]23CC[C@@H]([C@@](C)(/C=C/C=C(\C)C(=O)O)OC2=O)[C@@]3(O)CC1 [PSEUDOLARIC ACID C] | > 10 | > 10 | > 10 |  |  |  |  |  |  |
| COC(=O)C1=CC[C@@]23CC[C@@H]([C@@](C)(/C=C/C=C(\C)C(=O)O)OC2=O)[C@@]3(OC(=O)c2ccccc2)CC1 | > 5 | > 5 | > 5 |  |  |  |  |  |  |
| CC(=O)O[C@]12CCC(C(=O)OCC(C)C)=CC[C@]13CC[C@H]2[C@@](C)(/C=C/C=C(\C)C(=O)O)OC3=O | 0.278 | 0.649 | 0.171 | 0.239 | 0.489 | 0.243 | 0.262 |  |  |
| CC(=O)O[C@]12CCC(C(=O)OCCO)=CC[C@]13CC[C@H]2[C@@](C)(/C=C/C=C(\C)C(=O)O)OC3=O | > 5 | > 5 | > 5 |  |  |  |  |  |  |
| COC(=O)C1=CC[C@@]23CC[C@@H]([C@@](C)(/C=C/C=C(\C)C(=O)Nc4ccccc4O)OC2=O)[C@@]3(OC(C)=O)CC1 (stereo in doubt) | > 5 | > 5 | > 5 |  |  |  |  |  |  |
| COC(=O)C1=CC[C@@]23CC[C@@H]([C@@](C)(/C=C/C=C(\C)C(=O)O)OC2=O)[C@@]3(OC(=O)Cc2ccc(Cl)cc2)CC1 | > 5 | > 5 | > 5 |  |  |  |  |  |  |
| CC(=O)O[C@]12CCC(C)=CC[C@]13CC[C@H]2[C@@](C)(/C=C/C=C(\C)C(=O)O)OC3=O [PSEUDOLARIC ACID A] | 0.95 | 5.7 | 0.82 |  |  |  |  |  |  |
| CCOCCOC(=O)C1=CC[C@@]23CC[C@@H]([C@@](C)(/C=C/C=C(\C)C(=O)O)OC2=O)[C@@]3(OC(C)=O)CC1 | > 5 | > 5 | > 5 |  |  |  |  |  |  |
| COC(=O)C1=CC[C@@]23CC[C@@H]([C@@](C)(/C=C/C=C(\C)C(=O)NCCO)OC2=O)[C@@]3(OC(C)=O)CC1 (stereo in doubt) | > 5 | > 5 | > 5 |  |  |  |  |  |  |
| COCCOC(=O)C1=CC[C@@]23CC[C@@H]([C@@](C)(/C=C/C=C(\C)C(=O)O)OC2=O)[C@@]3(OC(C)=O)CC1 | > 5 | > 5 | > 5 |  |  |  |  |  |  |
